For the test, the target named is T1, Thermolysin (Bacillus thermoproteolyticus, UniProt P00800).
T1 sequence (P00800 whole entry): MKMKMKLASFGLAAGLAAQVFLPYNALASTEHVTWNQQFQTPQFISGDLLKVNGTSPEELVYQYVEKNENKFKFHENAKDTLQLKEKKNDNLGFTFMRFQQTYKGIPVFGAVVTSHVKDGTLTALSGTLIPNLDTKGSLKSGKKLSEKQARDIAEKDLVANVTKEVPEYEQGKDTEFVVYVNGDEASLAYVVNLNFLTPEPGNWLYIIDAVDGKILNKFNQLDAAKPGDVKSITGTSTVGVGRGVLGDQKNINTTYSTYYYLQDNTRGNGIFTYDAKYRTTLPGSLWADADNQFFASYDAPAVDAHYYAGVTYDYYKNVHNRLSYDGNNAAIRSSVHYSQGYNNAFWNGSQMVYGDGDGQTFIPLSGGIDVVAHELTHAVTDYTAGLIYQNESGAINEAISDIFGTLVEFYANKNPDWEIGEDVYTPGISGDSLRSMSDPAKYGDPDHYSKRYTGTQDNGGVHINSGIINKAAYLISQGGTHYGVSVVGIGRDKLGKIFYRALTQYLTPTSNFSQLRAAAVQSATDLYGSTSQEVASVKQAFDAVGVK
Description: Inhibition of Bacillus thermoproteolyticus TLN using 2-furanacryloyl-Gly-Leu-NH2 substrate by biochemical assay. The method, boiled down: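 Read photometrically at 345 nm, 25.0 ± 0.2 °C, in 0.05 M Tris with 0.02 M CaCl2, 2.5 M NaBr, 1.25% DMF, pH 7.3. Final enzyme ~8 nM (stock quantified by A280). Inhibitor spanned 0.5Ki–10Ki. IC50 from υ0/υi vs [I] plots (Ki above 30 nM) or Henderson plots (below). Ki via Cheng-Prusoff (Km 3.9 ± 0.6 mM), averaged over at least three determinations.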

We go through 34 molecules from ChEMBL document CHEMBL3407486, “Additivity or cooperativity: which model can predict the influence of simultaneous incorporation of two or more functionalities in a ligand molecule?” (Eur J Med Chem, 2015).

As a reminder, the Ki is the equilibrium dissociation constant of an inhibitor or competing ligand from its target. Low readings indicate higher affinity, high ones lower affinity.

`CCCCCNC(=O)[C@H](CC(C)C)NP(=O)(O)CNC(=O)OCc1ccccc1` came in with an inhibition constant (Ki) of 59 nM. To `CC(C)C[C@H](NC(=O)[C@H](CC(C)C)NP(=O)(O)CNC(=O)OCc1ccccc1)C(=O)O` belongs 10 nM; to `CC(C)C[C@H](NP(=O)(O)CNC(=O)OCc1ccccc1)C(=O)NCC(C)(C)C`, 100 nM. Turning to `CC(C)CCNC(=O)[C@H](C)NP(=O)(O)CNC(=O)OCc1ccccc1`, the affinity corresponds to a Ki of 19500 nM. This Ki is about 200-fold higher than that of the molecule before. In turn, `C[C@H](NP(=O)(O)CNC(=O)OCc1ccccc1)C(=O)NCCc1ccccc1` showed a Ki of 45200 nM. As for `CCC(C)[C@H](NC(=O)[C@H](CC(C)C)NP(=O)(O)CNC(=O)OCc1ccccc1)C(=O)O` (some centres undefined), the Ki was 12 nM. To `CC(C)C[C@H](NP(=O)(O)CNC(=O)OCc1ccccc1)C(=O)NCCc1cccs1` belongs 189 nM; to `CC(C)CNC(=O)[C@H](CC(C)C)NP(=O)(O)CNC(=O)OCc1ccccc1`, 37 nM. The molecule `CC(C)C[C@H](NC(=O)[C@H](C)NP(=O)(O)CNC(=O)OCc1ccccc1)C(=O)O` registered a Ki of 5920 nM. To `CC(C)C[C@H](NP(=O)(O)CNC(=O)OCc1ccccc1)C(=O)N[C@@H](CC(C)(C)C)C(=O)O` belongs 40 nM; to `C[C@H](NC(=O)[C@H](C)NP(=O)(O)CNC(=O)OCc1ccccc1)C(=O)O`, 7200 nM; to `CC[C@H](NP(=O)(O)CNC(=O)OCc1ccccc1)C(=O)NCCC(C)C`, 1970 nM. To `CC(C)C[C@H](NP(=O)(O)CNC(=O)OCc1ccccc1)C(=O)N[C@@H](Cc1cccs1)C(=O)O` belongs 24 nM; to `CCCCNC(=O)[C@H](CC(C)C)NP(=O)(O)CNC(=O)OCc1ccccc1`, 67 nM. In the case of `CC[C@H](NC(=O)[C@H](C)NP(=O)(O)CNC(=O)OCc1ccccc1)C(=O)O`, affinity was put at a Ki of 1370 nM. To `C[C@H](NP(=O)(O)CNC(=O)OCc1ccccc1)C(=O)N[C@@H](Cc1ccccc1)C(=O)O` belongs 31100 nM; to `CCCC[C@H](NC(=O)[C@H](CC(C)C)NP(=O)(O)CNC(=O)OCc1ccccc1)C(=O)O`, 5.3 nM; to `CC[C@H](NC(=O)[C@H](CC(C)C)NP(=O)(O)CNC(=O)OCc1ccccc1)C(=O)O`, 4.9 nM. Take `C[C@H](NP(=O)(O)CNC(=O)OCc1ccccc1)C(=O)NCC(=O)O`: the Ki turned out to be 189000 nM. This Ki lies about 39000-fold higher than the previous one.

`CCNC(=O)[C@H](C)NP(=O)(O)CNC(=O)OCc1ccccc1` yielded an inhibition constant Ki of 56200 nM. This Ki is about 3.4-fold lower than that of the molecule before. To `CNC(=O)[C@H](C)NP(=O)(O)CNC(=O)OCc1ccccc1` belongs 185000 nM; to `CCC[C@H](NP(=O)(O)CNC(=O)OCc1ccccc1)C(=O)NCCC(C)C`, 219 nM; to `CC[C@H](NP(=O)(O)CNC(=O)OCc1ccccc1)C(=O)N[C@@H](CC(C)C)C(=O)O`, 596 nM. To `CC(C)C[C@H](NP(=O)(O)CNC(=O)OCc1ccccc1)C(=O)N[C@@H](Cc1ccccc1)C(=O)O` belongs 54 nM; to `CCC[C@H](NC(=O)[C@H](CC(C)C)NP(=O)(O)CNC(=O)OCc1ccccc1)C(=O)O`, 5.5 nM.

The molecule `CC(C)C[C@H](NP(=O)(O)CNC(=O)OCc1ccccc1)C(=O)N[C@H](C(=O)O)C(C)C` displayed a Ki of 5.8 nM. To `CC(C)CCNC(=O)[C@H](CC(C)C)NP(=O)(O)CNC(=O)OCc1ccccc1` belongs 69 nM. To `CCC[C@H](NP(=O)(O)CNC(=O)OCc1ccccc1)C(=O)N[C@@H](CC(C)C)C(=O)O` belongs 29 nM; to `CC(C)C[C@H](NP(=O)(O)CNC(=O)OCc1ccccc1)C(=O)NCCC(C)(C)C`, 43 nM; to `CC(C)C[C@H](NP(=O)(O)CNC(=O)OCc1ccccc1)C(=O)N[C@H](C(=O)O)C(C)(C)C`, 31 nM. To `CCCNC(=O)[C@H](C)NP(=O)(O)CNC(=O)OCc1ccccc1` belongs 12400 nM; to `CCCNC(=O)[C@H](CC(C)C)NP(=O)(O)CNC(=O)OCc1ccccc1`, 60 nM. As to `CCC(C)CNC(=O)[C@H](CC(C)C)NP(=O)(O)CNC(=O)OCc1ccccc1` (some centres undefined), the affinity corresponds to a Ki of 26 nM. To `CC(C)C[C@H](NP(=O)(O)CNC(=O)OCc1ccccc1)C(=O)NCCc1ccccc1` belongs 296 nM.
